≈ marks a conversion by molar mass, not a printed value.
test system: Staphylococcus aureus; assay: Antibacterial activity against methicillin-resistant Staphylococcus aureus at 320 ug/ml after 24 hrs by Oxford cup assay; format: functional; settings: read-out: IZ
How it was run: (§1)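 Oxford cup diffusion: clinical isolate inoculum in 0.9% saline set by McFarland standard, spread evenly on nutrient agar. Cups placed equidistant on the surface and filled with compound solutions prepared as for the agar dilution test, at several concentrations. Inhibition zone measured after 24 h at 37 °C.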

Row | Compound | zone of inhibition at 320 µg/mL [mm]
1 | C=C[C@]1(C)C[C@@H](OC(=O)CSC(C)(C)CNC(=O)c2cccc(N)c2)[C@]2(C)[C@H](C)CC[C@]3(CCC(=O)[C@H]32)[C@@H](C)[C@@H]1O | 10.2

test system: Streptococcus agalactiae; assay: Antibacterial activity against Streptococcus agalactiae after 48 hrs by agar dilution method; format: functional; settings: not given
How it was run: (§2)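 Agar dilution per NCCLS on clinical isolates. 2-fold serial dilutions of compound (2 mL) mixed into 18 mL hot Mueller-Hinton agar. Inoculum from blood slants, adjusted to approx. 10⁵–10⁶ cfu/mL in sterile 0.90% NaCl, then spotted onto the plates. Incubated 36.5 °C, 48 h. MIC is the lowest concentration giving complete growth inhibition. Run in triplicate at pH 7.40.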

Row | Compound | MIC [µg/mL]
2 | C=C[C@]1(C)C[C@@H](OC(=O)CSC(C)(C)CNC(=O)c2cccc(N)c2)[C@]2(C)[C@H](C)CC[C@]3(CCC(=O)[C@H]32)[C@@H](C)[C@@H]1O | 0.5 (≈ 0.855 µM)

test system: Staphylococcus epidermidis; assay: Antibacterial activity against methicillin-resistant Staphylococcus epidermidis at 80 ug/ml after 24 hrs by Oxford cup assay; format: functional; settings: read-out: IZ; how it was run: as §1

Row | Compound | zone of inhibition at 80 µg/mL [mm]
3 | C=C[C@]1(C)C[C@@H](OC(=O)CSC(C)(C)CNC(=O)c2cccc(N)c2)[C@]2(C)[C@H](C)CC[C@]3(CCC(=O)[C@H]32)[C@@H](C)[C@@H]1O | 9.63

test system: Escherichia coli; assay: Antibacterial activity against Escherichia coli at 160 ug/ml after 24 hrs by Oxford cup assay; format: functional; settings: read-out: IZ
How it was run: (§3)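 Oxford cup diffusion with clinical isolates. Inoculum made in 0.9% saline to a McFarland standard and spread evenly on nutrient agar. Compound solutions, prepared as for the agar dilution test, were added at the stated concentration to Oxford cups set equidistant on the agar surface. Inhibition zones were measured after 24 h at 37 °C.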

Row | Compound | zone of inhibition at 160 µg/mL [mm]
4 | C=C[C@]1(C)C[C@@H](OC(=O)CSC(C)(C)CNC(=O)c2cccc(N)c2)[C@]2(C)[C@H](C)CC[C@]3(CCC(=O)[C@H]32)[C@@H](C)[C@@H]1O | 12.5

test system: Streptococcus agalactiae; assay: Antibacterial activity against Streptococcus agalactiae at 80 ug/ml after 24 hrs by Oxford cup assay; format: functional; settings: read-out: IZ; how it was run: as §3

Row | Compound | zone of inhibition at 80 µg/mL [mm]
5 | C=C[C@]1(C)C[C@@H](OC(=O)CSC(C)(C)CNC(=O)c2cccc(N)c2)[C@]2(C)[C@H](C)CC[C@]3(CCC(=O)[C@H]32)[C@@H](C)[C@@H]1O | 8.86

test system: Escherichia coli; assay: Antibacterial activity against Escherichia coli after 48 hrs by agar dilution method; format: functional; settings: not given; how it was run: as §2

Row | Compound | MIC [µg/mL]
6 | C=C[C@]1(C)C[C@@H](OC(=O)CSC(C)(C)CNC(=O)c2cccc(N)c2)[C@]2(C)[C@H](C)CC[C@]3(CCC(=O)[C@H]32)[C@@H](C)[C@@H]1O | 8 (≈ 13.7 µM)

test system: Escherichia coli; assay: Antibacterial activity against Escherichia coli at 80 ug/ml after 24 hrs by Oxford cup assay; format: functional; settings: read-out: IZ; how it was run: as §3

Row | Compound | zone of inhibition at 80 µg/mL [mm]
7 | C=C[C@]1(C)C[C@@H](OC(=O)CSC(C)(C)CNC(=O)c2cccc(N)c2)[C@]2(C)[C@H](C)CC[C@]3(CCC(=O)[C@H]32)[C@@H](C)[C@@H]1O | 9.94

test system: Staphylococcus aureus; assay: Antibacterial activity against methicillin-resistant Staphylococcus aureus after 48 hrs by agar dilution method; format: functional; settings: not given
How it was run: (§4)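 Agar dilution per NCCLS: 2-fold serial dilutions incorporated into hot Mueller-Hinton agar. Clinical isolates grown from blood slants, suspended in sterile 0.90% NaCl to about 10⁵–10⁶ cfu/mL, spotted onto plates. Incubation 36.5 °C, 48 h. MIC taken as the lowest concentration giving complete growth inhibition. Run in triplicate at pH 7.40.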

Row | Compound | MIC [µg/mL]
8 | C=C[C@]1(C)C[C@@H](OC(=O)CSC(C)(C)CNC(=O)c2cccc(N)c2)[C@]2(C)[C@H](C)CC[C@]3(CCC(=O)[C@H]32)[C@@H](C)[C@@H]1O | 2 (≈ 3.42 µM)

test system: Staphylococcus aureus; assay: Antibacterial activity against methicillin-resistant Staphylococcus aureus at 80 ug/ml after 24 hrs by Oxford cup assay; format: functional; settings: read-out: IZ; how it was run: as §1

Row | Compound | zone of inhibition at 80 µg/mL [mm]
9 | C=C[C@]1(C)C[C@@H](OC(=O)CSC(C)(C)CNC(=O)c2cccc(N)c2)[C@]2(C)[C@H](C)CC[C@]3(CCC(=O)[C@H]32)[C@@H](C)[C@@H]1O | 9.56

test system: Staphylococcus epidermidis; assay: Antibacterial activity against methicillin-resistant Staphylococcus epidermidis at 160 ug/ml after 24 hrs by Oxford cup assay; format: functional; settings: read-out: IZ; how it was run: as §1

Row | Compound | zone of inhibition at 160 µg/mL [mm]
10 | C=C[C@]1(C)C[C@@H](OC(=O)CSC(C)(C)CNC(=O)c2cccc(N)c2)[C@]2(C)[C@H](C)CC[C@]3(CCC(=O)[C@H]32)[C@@H](C)[C@@H]1O | 9.72

test system: Staphylococcus aureus; assay: Antibacterial activity against methicillin-resistant Staphylococcus aureus at 160 ug/ml after 24 hrs by Oxford cup assay; format: functional; settings: read-out: IZ; how it was run: as §1

Row | Compound | zone of inhibition at 160 µg/mL [mm]
11 | C=C[C@]1(C)C[C@@H](OC(=O)CSC(C)(C)CNC(=O)c2cccc(N)c2)[C@]2(C)[C@H](C)CC[C@]3(CCC(=O)[C@H]32)[C@@H](C)[C@@H]1O | 10.8

test system: Streptococcus agalactiae; assay: Antibacterial activity against Streptococcus agalactiae at 160 ug/ml after 24 hrs by Oxford cup assay; format: functional; settings: read-out: IZ; how it was run: as §3

Row | Compound | zone of inhibition at 160 µg/mL [mm]
12 | C=C[C@]1(C)C[C@@H](OC(=O)CSC(C)(C)CNC(=O)c2cccc(N)c2)[C@]2(C)[C@H](C)CC[C@]3(CCC(=O)[C@H]32)[C@@H](C)[C@@H]1O | 9.8

test system: Streptococcus agalactiae; assay: Antibacterial activity against Streptococcus agalactiae at 320 ug/ml after 24 hrs by Oxford cup assay; format: functional; settings: read-out: IZ; how it was run: as §3

Row | Compound | zone of inhibition at 320 µg/mL [mm]
13 | C=C[C@]1(C)C[C@@H](OC(=O)CSC(C)(C)CNC(=O)c2cccc(N)c2)[C@]2(C)[C@H](C)CC[C@]3(CCC(=O)[C@H]32)[C@@H](C)[C@@H]1O | 9.66

test system: Escherichia coli; assay: Antibacterial activity against Escherichia coli at 320 ug/ml after 24 hrs by Oxford cup assay; format: functional; settings: read-out: IZ; how it was run: as §3

Row | Compound | zone of inhibition at 320 µg/mL [mm]
14 | C=C[C@]1(C)C[C@@H](OC(=O)CSC(C)(C)CNC(=O)c2cccc(N)c2)[C@]2(C)[C@H](C)CC[C@]3(CCC(=O)[C@H]32)[C@@H](C)[C@@H]1O | 10.7

test system: Staphylococcus epidermidis; assay: Antibacterial activity against methicillin-resistant Staphylococcus epidermidis at 320 ug/ml after 24 hrs by Oxford cup assay; format: functional; settings: read-out: IZ; how it was run: as §1

Row | Compound | zone of inhibition at 320 µg/mL [mm]
15 | C=C[C@]1(C)C[C@@H](OC(=O)CSC(C)(C)CNC(=O)c2cccc(N)c2)[C@]2(C)[C@H](C)CC[C@]3(CCC(=O)[C@H]32)[C@@H](C)[C@@H]1O | 11.2

test system: Staphylococcus epidermidis; assay: Antibacterial activity against methicillin-resistant Staphylococcus epidermidis after 48 hrs by agar dilution method; format: functional; settings: not given; how it was run: as §4

Row | Compound | MIC [µg/mL]
16 | C=C[C@]1(C)C[C@@H](OC(=O)CSC(C)(C)CNC(=O)c2cccc(N)c2)[C@]2(C)[C@H](C)CC[C@]3(CCC(=O)[C@H]32)[C@@H](C)[C@@H]1O | 1 (≈ 1.71 µM)
